Results from different studies.
Target: Serine/threonine-protein kinase TAO1 (TAOK1, Homo sapiens, UniProt Q7L7X3)
Residues used in one study (Q7L7X3 1-1001): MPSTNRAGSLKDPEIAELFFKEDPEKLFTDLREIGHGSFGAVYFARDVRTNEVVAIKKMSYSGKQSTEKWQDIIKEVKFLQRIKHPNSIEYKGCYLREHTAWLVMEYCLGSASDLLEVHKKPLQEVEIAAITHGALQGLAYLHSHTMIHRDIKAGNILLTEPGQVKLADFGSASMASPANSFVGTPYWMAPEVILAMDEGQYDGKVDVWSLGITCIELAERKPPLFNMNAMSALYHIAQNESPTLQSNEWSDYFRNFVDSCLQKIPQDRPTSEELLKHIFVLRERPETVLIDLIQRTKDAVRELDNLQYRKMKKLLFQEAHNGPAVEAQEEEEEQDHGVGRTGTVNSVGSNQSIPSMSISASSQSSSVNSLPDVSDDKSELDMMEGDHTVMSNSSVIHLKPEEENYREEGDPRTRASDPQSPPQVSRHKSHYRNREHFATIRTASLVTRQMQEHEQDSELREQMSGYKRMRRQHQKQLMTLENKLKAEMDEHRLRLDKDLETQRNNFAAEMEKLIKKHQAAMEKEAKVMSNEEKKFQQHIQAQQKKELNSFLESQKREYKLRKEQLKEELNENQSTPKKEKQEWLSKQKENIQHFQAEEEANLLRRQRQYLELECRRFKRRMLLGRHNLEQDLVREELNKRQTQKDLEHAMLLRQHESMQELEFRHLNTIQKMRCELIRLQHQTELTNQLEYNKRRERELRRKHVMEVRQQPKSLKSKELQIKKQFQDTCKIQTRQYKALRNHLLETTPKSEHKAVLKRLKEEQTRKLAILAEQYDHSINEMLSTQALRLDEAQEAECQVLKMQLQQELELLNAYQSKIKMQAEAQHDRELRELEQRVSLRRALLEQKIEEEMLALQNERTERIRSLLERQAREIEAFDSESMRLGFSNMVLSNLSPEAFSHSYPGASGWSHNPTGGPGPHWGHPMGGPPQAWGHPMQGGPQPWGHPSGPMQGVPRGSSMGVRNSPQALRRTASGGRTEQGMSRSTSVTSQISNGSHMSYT

Compound | test | setting | remaining binding [%]
FC(F)(F)Oc1cccc(-c2cnc3ccc(-c4ccncc4)nn23)c1 | binding, competition with immobilised ligand | 5 µM | 40
O=C1CCc2cc(Nc3cc(OC4CCOCC4)c([N+](=O)[O-])cc3Cl)ccc2N1 | cell-free assay, competition with immobilised ligand | 1 µM | 81
O=C(Nc1c[nH]nc1C(=O)NC1CCNCC1)c1cc(F)cc(F)c1 | binding, competition with immobilised ligand | 1 µM | 80
Nc1ncc2c(n1)-c1c([nH]c3ccc(C#CC4CC4)cc13)CCCC2 | binding, competition with immobilised ligand | 1 µM | 97
O=C(c1ccc(Nc2ncc(Cl)c(-c3ccc(Cl)s3)n2)cc1)N1CCC(N2CCCC2)CC1 | binding, competition with immobilised ligand | 1 µM | 47
COCCOc1nc(-c2ccc(Cl)nc2)nc2c1CN(C(=O)c1ncn3ccccc13)CC2 | cell-free assay, competition with immobilised ligand | 0.1 µM | 100
C=CC(=O)N1CCC(C(=O)NCC(=O)N2CCN(c3nc(-c4cnc(N)nc4C(F)F)nc(N4CCOCC4)n3)CC2)CC1 | binding, competition with immobilised ligand | 1 µM | 80
CCC(=N\O)/C(C)=C/c1ccc(F)cc1 | cell-free assay, competition with immobilised ligand | 1 µM | 100
N[C@@H]1CCN(c2nccc(-c3cnn4ncccc34)n2)C1 | binding | 1 µM | 100
O=C(NCCCN1CCOCC1)c1ccc(Nc2ncc(Cl)c(-c3ccc(Cl)s3)n2)cc1 | binding, competition with immobilised ligand | 1 µM | 43
COc1cnc(Nc2cccc(S(N)(=O)=O)c2)nc1N1CCN(c2ccccc2)CC1 | binding, competition with immobilised ligand | 1 µM | 80
F[C@@H]1CCN(c2nccc(-c3cnn4ncccc34)n2)C1 | binding | 1 µM | 100
CC1=C(C#N)[C@@H](c2ccc3[nH]nc(C)c3c2)C(C#N)=C(c2ccc(Cl)cc2)N1 | cell-free assay, competition with immobilised ligand | 1 µM | 100
CN(CCCC(F)(F)F)c1nccc(-c2cnn3ncccc23)n1 | binding | 1 µM | 100
Nc1cnc(N2CCc3cc(S(=O)(=O)Nc4c(F)cc(Cl)cc4F)cc(N4CCCC4=O)c32)nc1 | cell-free assay, competition with immobilised ligand | 1 µM | 80
C[C@H]1CCN(c2nccc(-c3cnn4ncccc34)n2)C1 | binding | 1 µM | 78
CN(C(=O)c1ccccc1)c1cc(N(C)c2ccc3c(c2)CCc2ccc(C(=O)NCCN4CCOCC4)cc2C3=O)ccc1F | cell-free assay, competition with immobilised ligand | 1 µM | 81
CN(c1nccc(-c2cnn3ncccc23)n1)C1CC1 | binding | 1 µM | 100
O=C1NC(c2ccccn2)Sc2ccccc21 (stereo not shown) | cell-free assay, competition with immobilised ligand | 1 µM | 96
CNC(=O)[C@@H]1CC[C@@H](n2c(-c3ccc4cnccc4c3)nc3ccc(C(=O)NCc4cccc(C(N)=O)c4)cc32)C1 | binding, competition with immobilised ligand | 1 µM | 100
CN(C)c1ncc(F)c(-c2cnn3ncccc23)n1 | binding | 1 µM | 73
O=C(NCCCN1CCOCC1)c1ccc(Nc2nccc(-c3cc4ccccc4s3)n2)cc1 | binding, competition with immobilised ligand | 1 µM | 82
